System: not listed separately
Assay: Selectivity ratio of alpha1 beta-3 gamma2 GABA A / BzR and alpha5 beta-3 gamma2 GABA A / BzR

| SMILES | Ratio |
| --- | --- |
| C#Cc1ccc2c(c1)C(=O)N(C)Cc1c(C(=O)OCC)ncn1-2 | 58 |
| C#Cc1ccc2c(c1)C(=O)N1CCC[C@@H]1c1c(C(=O)OCC)ncn1-2 | 39 |
| CCOC(=O)c1ncn2c1[C@@H]1CCCN1C(=O)c1cc(C#C[Si](C)(C)C)ccc1-2 | 50 |
| CN1Cc2c(C(=O)OC(C)(C)C)ncn2-c2ccc(C#CC[Si](C)(C)C)cc2C1=O | 12 |
| CN1Cc2c(C(=O)OC(C)(C)C)ncn2-c2ccc(N3CCCC3)cc2C1=O | 0.63 |
| C=Cc1ccc2c(c1)C(=O)N(C)Cc1c(C(=O)OCC)ncn1-2 | 20.8 |
| CN1Cc2c(C(=O)OC(C)(C)C)ncn2-c2ccc([N+](=O)[O-])cc2C1=O | 3.7 |
| C#Cc1ccc2c(c1)C(=O)N1CCC[C@H]1c1c(-c3nc(C(C)C)no3)ncn1-2 | 15 |
| CCN(CC)Cc1ncn2c1CN(C)C(=O)c1cc(Cl)ccc1-2 | 3.2 |
| C#Cc1ccc2c(c1)C(=O)N1CCC[C@H]1c1c(-c3nc(C)no3)ncn1-2 | 24 |
| CN1Cc2c(C(=O)OCC3CC3)ncn2-c2ccc(Cl)cc2C1=O | 1.7 |
| CCOC(=O)c1ncn2c1CN(C)C(=O)c1cc(C#C[Si](C)(C)C)ccc1-2 | 24.2 |
| CCOCc1ncn2c1CN(C)C(=O)c1cc(Cl)ccc1-2 | > 3.6 |
| COCc1ncn2c1CN(C)C(=O)c1cc(Cl)ccc1-2 | > 7.7 |
| CCOC(=O)c1ncn2c1[C@@H]1CCN1C(=O)c1cc(Br)ccc1-2 | 56 |
| C#Cc1ccc2c(c1)C(=O)N(C)Cc1c(C(=O)OC(C)(C)C)ncn1-2 | 67.3 |
| C#Cc1ccc2c(c1)C(=O)N1CC[C@H]1c1c(C(=O)OCC)ncn1-2 | 57 |
| CN1Cc2c(C(=O)OC(C)(C)C)ncn2-c2ccc(Cl)cc2C1=O | 26.6 |
| CC#Cc1ccc2c(c1)C(=O)N(C)Cc1c(C(=O)OCC)ncn1-2 | 6 |

| SMILES | Ratio |
| --- | --- |
| CCOC(=O)c1ncn2c1CN(C)C(=O)c1cc(CC)ccc1-2 | 13.6 |
| CN1Cc2c(CCl)ncn2-c2ccc(Cl)cc2C1=O | > 10.5 |
| COc1ccc2c(c1)C(=O)N(C)Cc1c(C(=O)OC(C)(C)C)ncn1-2 | 23 |
| C#Cc1ccc2c(c1)C(=O)N1CCC[C@H]1c1c(C(=O)OCC)ncn1-2 | 45 |
| CC(=O)c1ncn2c1CN(C)C(=O)c1cc(Cl)ccc1-2 | 6.7 |
| CN1Cc2c(C(=O)OC(C)(C)C)ncn2-c2ccc(N=C=S)cc2C1=O | 6.8 |
| CC(C)N(Cc1ncn2c1CN(C)C(=O)c1cc(Cl)ccc1-2)C(C)C | 3.2 |
| CCOC(=O)c1ncn2c1[C@@H]1CCN1C(=O)c1cc(C#C[Si](C)(C)C)ccc1-2 | 32 |
| CCOC(=O)c1ncn2c1CN(C)C(=O)c1cc(OCC)ccc1-2 | 12.4 |
| CCc1ncn2c1CN(C)C(=O)c1cc(Cl)ccc1-2 | 2.2 |
| CCCCC(=O)c1ncn2c1CN(C)C(=O)c1cc(Cl)ccc1-2 | 9.6 |
| CCOC(=O)c1ncn2c1CN(C)C(=O)c1cc(Cl)ccc1-2 | 8 |
| C#Cc1ccc2c(c1)C(=O)N1CCC[C@H]1c1c(-c3nc(CC)no3)ncn1-2 | 36 |
| C#Cc1ccc2c(c1)C(=O)N1CC[C@H]1c1c(-c3nc(C(C)C)no3)ncn1-2 | 18 |
| CCc1ccc2c(c1)C(=O)N(C)Cc1c(C(=O)OC(C)(C)C)ncn1-2 | 8.6 |
| CN1Cc2c(C(=O)OC(C)(C)C)ncn2-c2ccc(Br)cc2C1=O | 24.3 |
| C#Cc1ccc2c(c1)C(=O)N1CC[C@H]1c1c(-c3nc(CC)no3)ncn1-2 | 17 |
| CCCCCc1ncn2c1CN(C)C(=O)c1cc(Cl)ccc1-2 | 5.6 |
| CCOC(=O)c1ncn2c1[C@@H]1CCCN1C(=O)c1cc(Br)ccc1-2 | 49 |

Target: T1, GABA-A receptor; alpha-5/beta-3/gamma-2 (Homo sapiens, UniProt P18507+P28472+P31644)
T1 sequence (P18507 whole entry): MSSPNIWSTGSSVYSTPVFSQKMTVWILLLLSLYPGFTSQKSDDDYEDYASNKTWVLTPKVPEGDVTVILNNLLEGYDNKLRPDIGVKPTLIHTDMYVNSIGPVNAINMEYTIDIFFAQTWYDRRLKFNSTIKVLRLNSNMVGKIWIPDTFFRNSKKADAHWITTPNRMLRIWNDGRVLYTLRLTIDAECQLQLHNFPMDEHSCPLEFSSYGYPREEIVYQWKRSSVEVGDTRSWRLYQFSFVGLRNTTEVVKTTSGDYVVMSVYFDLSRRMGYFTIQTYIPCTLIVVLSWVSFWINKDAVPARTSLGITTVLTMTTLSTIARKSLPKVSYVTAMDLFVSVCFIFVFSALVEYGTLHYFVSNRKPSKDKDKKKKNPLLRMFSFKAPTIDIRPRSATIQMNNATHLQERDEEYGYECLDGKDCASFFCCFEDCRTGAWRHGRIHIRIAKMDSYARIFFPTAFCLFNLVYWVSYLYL
T1 sequence (P28472 whole entry): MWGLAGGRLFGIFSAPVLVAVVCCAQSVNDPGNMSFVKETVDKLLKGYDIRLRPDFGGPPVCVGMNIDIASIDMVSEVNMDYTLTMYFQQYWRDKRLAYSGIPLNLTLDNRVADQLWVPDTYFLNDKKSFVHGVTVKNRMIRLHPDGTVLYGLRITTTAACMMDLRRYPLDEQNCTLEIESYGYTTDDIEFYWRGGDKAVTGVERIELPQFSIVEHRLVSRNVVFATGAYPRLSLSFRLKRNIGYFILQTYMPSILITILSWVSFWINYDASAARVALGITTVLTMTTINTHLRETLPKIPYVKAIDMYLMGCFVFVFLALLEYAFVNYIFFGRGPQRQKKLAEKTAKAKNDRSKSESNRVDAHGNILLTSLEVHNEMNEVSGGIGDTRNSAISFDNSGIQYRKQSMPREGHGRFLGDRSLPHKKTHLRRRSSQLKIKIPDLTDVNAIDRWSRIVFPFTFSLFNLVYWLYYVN
T1 sequence (P31644 whole entry): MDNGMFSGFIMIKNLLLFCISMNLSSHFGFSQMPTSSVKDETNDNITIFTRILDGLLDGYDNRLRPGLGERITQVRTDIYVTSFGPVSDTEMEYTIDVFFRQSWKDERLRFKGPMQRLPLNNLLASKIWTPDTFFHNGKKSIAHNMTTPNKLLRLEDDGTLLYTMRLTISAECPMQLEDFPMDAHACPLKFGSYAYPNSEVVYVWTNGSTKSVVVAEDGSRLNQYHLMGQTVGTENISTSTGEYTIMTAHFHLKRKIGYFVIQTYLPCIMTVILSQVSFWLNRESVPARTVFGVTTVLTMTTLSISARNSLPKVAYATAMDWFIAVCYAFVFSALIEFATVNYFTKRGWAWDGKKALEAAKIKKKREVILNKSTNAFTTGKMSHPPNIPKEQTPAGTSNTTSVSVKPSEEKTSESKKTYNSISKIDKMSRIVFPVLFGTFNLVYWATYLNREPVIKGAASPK
Assay: Binding affinity for human recombinant gamma-aminobutyric-acid (GABA) A receptor alpha-5-beta-3-gamma-2
Format: protein-complex assay

| SMILES | Ki |
| --- | --- |
| CCOC(=O)c1ncn2c1CN(C)C(=O)c1cc(N=[N+]=[N-])ccc1-2 [Ro-154513] | 0.0003 µM |
| CCOc1cc2c(cn1)[nH]c1ccccc12 | 0.826 µM |

Target: GABA-A receptor; alpha-6/beta-3/gamma-2 (Homo sapiens, UniProt P18507+P28472+Q16445)
Assay: Binding affinity for human recombinant gamma-aminobutyric-acid (GABA) A receptor alpha-6-beta-3-gamma-2
Format: protein-complex assay
Summary of the method: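 Ltk⁻ cells expressing human α6β3γ2 were harvested by scraping into PBS, centrifuged at 3000g and resuspended in 10 mM KH₂PO₄/100 mM KCl (pH 7.4). Incubation was 1 h at 4 °C with filter harvest and scintillation counting.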

Sequence of GABA-A receptor; alpha-6/beta-3/gamma-2 (Q16445 whole entry, one chain of several): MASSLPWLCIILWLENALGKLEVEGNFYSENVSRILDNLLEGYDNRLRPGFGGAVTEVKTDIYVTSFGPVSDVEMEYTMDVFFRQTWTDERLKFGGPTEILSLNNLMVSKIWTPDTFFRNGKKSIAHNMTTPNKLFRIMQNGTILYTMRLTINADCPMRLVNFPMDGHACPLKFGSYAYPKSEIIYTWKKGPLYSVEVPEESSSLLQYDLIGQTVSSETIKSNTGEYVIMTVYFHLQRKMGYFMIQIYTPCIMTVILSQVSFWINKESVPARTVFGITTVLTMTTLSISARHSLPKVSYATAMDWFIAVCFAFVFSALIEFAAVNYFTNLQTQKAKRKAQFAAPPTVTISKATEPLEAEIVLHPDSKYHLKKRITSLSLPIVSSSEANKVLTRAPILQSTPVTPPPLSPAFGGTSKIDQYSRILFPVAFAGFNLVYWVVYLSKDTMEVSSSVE

| SMILES | Ki |
| --- | --- |
| CCCOc1ccc2[nH]c3cnc(OCCC)c(COC)c3c2c1 | > 1 µM |
| CN1C(=O)CN=C(c2ccccc2)c2cc(Cl)ccc21 [DIAZEPAM] | > 3 µM |
| COCc1c(C(=O)OC(C)C)ncc2[nH]c3ccc(OCc4ccccc4)cc3c12 [ABECARNIL] | > 1 µM |

Target: T2, GABA-A receptor; alpha-3/beta-3/gamma-2 (Homo sapiens, UniProt P18507+P28472+P34903)
T2 sequence (P18507 whole entry): T1 sequence (P18507 whole entry)
T2 sequence (P28472 whole entry): T1 sequence (P28472 whole entry)
T2 sequence (P34903 whole entry): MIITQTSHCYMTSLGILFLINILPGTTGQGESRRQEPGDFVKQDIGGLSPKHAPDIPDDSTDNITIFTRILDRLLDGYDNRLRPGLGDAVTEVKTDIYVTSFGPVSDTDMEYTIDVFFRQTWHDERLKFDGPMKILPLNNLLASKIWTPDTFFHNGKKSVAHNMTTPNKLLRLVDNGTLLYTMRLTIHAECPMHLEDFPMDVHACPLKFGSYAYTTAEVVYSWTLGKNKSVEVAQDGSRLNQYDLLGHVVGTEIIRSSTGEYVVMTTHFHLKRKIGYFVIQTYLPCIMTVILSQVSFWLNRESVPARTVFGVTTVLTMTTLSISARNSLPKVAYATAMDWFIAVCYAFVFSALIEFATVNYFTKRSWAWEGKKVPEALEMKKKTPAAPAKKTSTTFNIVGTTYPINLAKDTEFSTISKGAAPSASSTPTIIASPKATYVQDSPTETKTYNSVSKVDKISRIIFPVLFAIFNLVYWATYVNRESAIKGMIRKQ
Assay: Binding affinity for human recombinant gamma-aminobutyric-acid (GABA) A receptor alpha-3-beta-3-gamma-2
Format: protein-complex assay

| SMILES | Ki |
| --- | --- |
| CCOc1cc2c(cn1)[nH]c1ccccc12 | 0.0282 µM |
